Source: ChEMBL document CHEMBL1135300, “The mechanism of the irreversible inhibition of estrone sulfatase (ES) through the consideration of a range of methane- and amino-sulfonate-based compounds” (Bioorg Med Chem Lett, 2002)

Columns and labels:
[1] = target: T1, Steryl-sulfatase (Homo sapiens) (UniProt P08842); assay: In vitro inhibition of estrone sulfatase at 1 mM.
T1 sequence (whole entry): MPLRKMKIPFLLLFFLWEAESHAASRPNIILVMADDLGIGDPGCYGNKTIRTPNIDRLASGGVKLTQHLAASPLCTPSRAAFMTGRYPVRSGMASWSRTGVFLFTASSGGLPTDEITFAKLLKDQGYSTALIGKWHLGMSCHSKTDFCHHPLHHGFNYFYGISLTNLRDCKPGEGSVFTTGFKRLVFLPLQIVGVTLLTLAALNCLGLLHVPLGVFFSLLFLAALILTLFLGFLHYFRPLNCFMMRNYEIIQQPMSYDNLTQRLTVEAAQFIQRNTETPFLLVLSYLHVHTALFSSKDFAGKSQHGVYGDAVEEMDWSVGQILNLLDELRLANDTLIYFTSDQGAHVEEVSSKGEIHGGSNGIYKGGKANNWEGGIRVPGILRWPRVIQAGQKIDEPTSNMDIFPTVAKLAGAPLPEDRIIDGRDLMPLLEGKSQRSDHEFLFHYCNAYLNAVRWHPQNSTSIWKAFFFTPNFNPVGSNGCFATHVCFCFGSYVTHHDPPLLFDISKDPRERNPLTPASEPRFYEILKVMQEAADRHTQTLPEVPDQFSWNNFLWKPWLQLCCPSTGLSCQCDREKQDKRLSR
Procedure, shortened: (§1)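 ³H-estrone sulfate (750,000 dpm per tube) with inhibitors from ethanol stock, ethanol evaporated under nitrogen. Placental microsomes in 0.05 M Tris–HCl, pH 7.2, were prewarmed 5 min at 37 °C, then added; 1 mL total, incubated 20 min at 37 °C. Toluene quench, extraction, and scintillation counting of product. Triplicates; no-inhibitor controls; boiled-microsome blanks.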

[2] = target: T2, Steryl-sulfatase (Homo sapiens, UniProt P08842); assay: In vitro inhibition of estrone sulfatase.; procedure, shortened: as §1
T2 sequence (P08842 whole entry): T1 sequence (whole entry)

[3] = target: T1, Steryl-sulfatase (Homo sapiens); assay: In vitro inhibition of estrone sulfatase at 10 mM.; procedure, shortened: as §1

Row | Structure (SMILES) | inhibition [1] [%] | IC50 [2] [uM l-1] | inhibition [3] [%]
1 | CCCCCCCCCOS(C)(=O)=O | 28 |  | 
2 | CCCCCCCCCCCCOS(C)(=O)=O | 17 |  | 
3 | NS(=O)(=O)Oc1ccc([N+](=O)[O-])cc1 | 82.5 | 330 | 
4 | CCCCCCCCOS(N)(=O)=O |  |  | 0
5 | N#Cc1ccc(OS(N)(=O)=O)cc1 | 74.4 | 300 | 
6 | NS(=O)(=O)OCCCl | 15 |  | 
7 | CCCCCCCCCOS(N)(=O)=O |  |  | 0
8 | NS(=O)(=O)OCC(Cl)Cl | 30 |  | 
9 | CCCCCCCOS(N)(=O)=O |  |  | 0
10 | NS(=O)(=O)OCC(Cl)(Cl)Cl | 60 | 750 | 

The remaining lines, values ahead:

Row | inhibition [1] [%] | IC50 [2] [uM l-1] | inhibition [3] [%] | Structure (SMILES)
11 | 27.4 | > 10000 |  | Cc1ccc(OS(N)(=O)=O)cc1
12 | 75.1 | 257 |  | NS(=O)(=O)Oc1cccc(Br)c1
13 | 29.7 | > 10000 |  | NS(=O)(=O)Oc1ccccc1 [PHENYLSULFAMATE]
14 | 37.6 | 1585 |  | NS(=O)(=O)Oc1ccc(Cl)cc1
15 | 37 | 537 |  | NS(=O)(=O)Oc1ccc(F)cc1
16 | 89.4 | 120 |  | NS(=O)(=O)Oc1cccc(I)c1
17 | 50.8 | 912 |  | NS(=O)(=O)Oc1ccc(Br)cc1
18 | 84.3 | 191 |  | N#Cc1cccc(OS(N)(=O)=O)c1
19 | 66 | 560 |  | NS(=O)(=O)Oc1ccc(I)cc1
20 | 62 | 537 |  | NS(=O)(=O)Oc1cccc(Cl)c1
21 | 79.6 | 2089 |  | NS(=O)(=O)Oc1cccc(F)c1
22 | 39.5 | 2089 |  | Cc1cccc(OS(N)(=O)=O)c1
23 | 90.4 | 120 |  | NS(=O)(=O)Oc1cccc([N+](=O)[O-])c1
